Rin1 Abl inh: inhibitors of Rin1-Abl protein binding, primary screen, biochemical, TR-FRET | inhibition, % at 7.35 µM | hit rate 0.4% among 360,000 | AID 588664, 2011; in the data active = inhibition above about 5%, passing the limit was not always enough
SUMO HTRF inh: inhibitors of in vitro SUMOylation cascade, primary screen, biochemical, HTRF, uHTS | HTRF SUMOylation assay, SAE1/SAE2 + UBC9 | inhibition, % at 35 µM | hit rate 0.36% among 290,000 | AID 2006, 2009; in the data active = inhibition above about 50%, passing the limit was not always enough; inconclusive = no clear call, values can overlap the other calls
Target sequence (P63279 whole entry, looked up): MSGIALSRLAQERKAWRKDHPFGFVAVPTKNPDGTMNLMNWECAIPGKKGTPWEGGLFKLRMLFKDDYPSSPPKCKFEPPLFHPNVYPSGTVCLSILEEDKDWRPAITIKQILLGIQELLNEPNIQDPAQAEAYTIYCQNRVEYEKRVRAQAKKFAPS
RBBP9 inhibitor: human RBBP9 inhibitors, primary screen, biochemical, fluorescence polarization, FP-Rh probe, HTS; Serine hydrolase RBBP9 (Homo sapiens), O75884; recombinant RBBP9; inhibition, % at 7.94 µM; hit rate 0.2% among 220,000;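 active = inhibition above the campaign mean of all tested compounds plus 3 SD, cut at about 14% in these data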
Target sequence (O75884 whole entry, looked up): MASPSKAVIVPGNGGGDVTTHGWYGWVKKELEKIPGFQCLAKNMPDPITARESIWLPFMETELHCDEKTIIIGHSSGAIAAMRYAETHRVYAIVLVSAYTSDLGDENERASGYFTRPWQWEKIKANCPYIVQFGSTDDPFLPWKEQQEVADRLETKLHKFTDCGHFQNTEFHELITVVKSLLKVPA
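Controls: DMSO-treated enzyme wells and wells lacking RBBP9 | Material: RBBP9 protein | Technique: Fluorescence polarization | Replication: Single well per compound, no replicates | Buffer or medium: Tris-NaCl-Pluronic buffer, pH 8.0 | Timing: 30 min compound preincubation, 45 min probe labeling, 25 °C | Read-out basis: Percent inhibition from mP, scaled between DMSO and no-protein wells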
UBC13 polyUb: UBC13 polyubiquitin chain formation inhibitors, primary screen, biochemical, TR-FRET, uHTS; inhibition, % at 20 µM; hit rate 0.47% among 330,000; in the data active = inhibition above about 45%, passing the limit was not always enough; inconclusive = no clear call, values can overlap the other calls
ALR H2O2 inh: inhibitors of human ALR sulfhydryl oxidase, primary screen, biochemical, H2O2 detection, HRP-luminol luminescence, single point; inhibition, % (test concentration not listed); purified ALR, DTT oxidation; FAD-linked sulfhydryl oxidase ALR (Homo sapiens), P55789; hit rate 3.8% among 290,000;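 active = mean replicate inhibition above about 79%, with every replicate also reaching it, limit read from the data; inconclusive = only one of the two criteria met; inactive = mean below limit and not every replicate reaching it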
Target sequence (P55789 whole entry, looked up): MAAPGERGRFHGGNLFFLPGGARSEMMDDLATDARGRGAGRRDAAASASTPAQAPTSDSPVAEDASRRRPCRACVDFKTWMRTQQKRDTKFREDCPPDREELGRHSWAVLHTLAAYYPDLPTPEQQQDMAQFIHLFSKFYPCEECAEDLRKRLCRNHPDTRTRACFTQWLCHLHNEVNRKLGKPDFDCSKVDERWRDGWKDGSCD
PREPL inhibitor: PREPL enzyme inhibitors, primary screen, biochemical, fluorescence polarization; Prolyl endopeptidase-like (Homo sapiens), Q4J6C6; recombinant PREPL, fluorescence polarization activity-based probe; inhibition, % at 5.96 µM; hit rate 0.68% among 320,000; in the data active = inhibition above about 43%
Numbers stand for hits; i = inactive; ? = inconclusive; nt = not tested or not shown. Only some compounds are listed: those with a hit (about 4.3% of all), similar ones and a draw of the others.

SMILES	Rin1 Abl inh	SUMO HTRF inh	RBBP9 inhibitor	UBC13 polyUb	ALR H2O2 inh	PREPL inhibitor
O=C(NCC1CCCO1)c1cccc(S(=O)(=O)N2CCOCC2)c1 (centres undefined)	i	i	nt	i	i	i
COc1ccccc1C(=O)Nc1ccc(N2CCN(Cc3ccccc3)CC2)cc1	i	i	i	i	i	i
CCCCS(=O)(=O)/C=C\C1C2C=CC(C2)C1S(=O)(=O)CCCC (centres undefined)	i	i	i	i	i	i
O=C(NCc1ccc(F)cc1)c1cc(C2CCCCN2C(=O)OCCF)on1 (centres undefined)	i	nt	nt	nt	nt	nt
O=C(CCN1CCN(c2ccccc2)CC1)N/N=C/c1ccccc1O	i	i	i	i	84	i
O=C(NCc1cccs1)C1CCC(=O)N(Cc2cccc(C(F)(F)F)c2)C1 (centres undefined)	i	i	nt	i	i	i
CCc1nc2n[nH]c(N)c2c2c1CSC(C)(C)C2	i	i	i	i	86.7	i
O=C(Nc1ccccc1)/C(=C/c1ccc(F)cc1)NC(=O)c1ccco1	i	i	nt	i	i	i
COc1ccc(NC2CCCN(C(=O)CCN3CCCC3=O)C2)cc1 (centres undefined)	i	i	nt	i	98.4	i
CN(C)C(=O)c1ccc(NC(=O)CN2C(=O)NC3(CCCc4ccccc43)C2=O)cc1 (centres undefined)	i	nt	nt	i	i	i
COc1cccc(N2CCN(C(=O)c3cccnc3)CC2)c1	i	i	i	i	i	i
O=c1c(-c2ccc(O)cc2)coc2c(C3O[C@H](CO)[C@@H](O)[C@H](O)[C@H]3O)c(O)ccc12 (some centres undefined)	i	i	nt	i	99.0	i
COC(=O)C(N)Cc1ccc(Cl)cc1 (centres undefined)	i	nt	nt	i	i	i
COc1ccc(-n2c(SCC(=O)Nc3ccccc3)nc(O)cc2=O)cc1	i	i	i	i	88	i
COCCNC(=O)C1(C)CCCN(Cc2ccc(Cl)nc2)C1 (centres undefined)	i	nt	nt	nt	nt	nt
O=C(Cc1c(C(=O)O)[nH]c2ccccc12)NCCN1CCN(c2cccc(Cl)c2)CC1	i	i	i	i	88	i
COc1ccccc1NC(=O)C(C)OC(=O)/C=C/c1ccc2ccccc2n1 (centres undefined)	i	nt	nt	i	94	i
O=S(=O)(c1ccc(Cl)cc1)c1cc(O)ccc1O	i	i	nt	i	99	i
COC(=O)c1ccc(-n2c(C)cc(C(=O)CSc3ccc(NC(C)=O)cc3)c2C)cc1	i	i	i	i	91	i
O=C1NCCCC2c3c(cc(Br)c(O)c3Br)OC12N1CCCCC1 (centres undefined)	i	i	i	i	99	i
CCc1nnc(NS(=O)(=O)c2ccc(NC(=O)Nc3ccc(OC)cc3)cc2)s1	i	i	nt	i	nt	i
Cc1ccc(C(=O)Nc2ccc3c(c2)nc2n3CCSC2)cc1	i	i	i	i	98	i
CC(=O)Nc1cccc(NC(=O)CSc2nc(=O)n(CCN3CCOCC3)c3c2CCCC3)c1	i	nt	nt	i	99	i
C/C(=N\Nc1cccc2cccnc12)c1ccccn1	i	i	i	i	90	i
O=C(O)CSc1cc(NS(=O)(=O)c2cccc([N+](=O)[O-])c2)c2ccccc2c1O	i	88	i	nt	nt	nt
SMILES	Rin1 Abl inh	SUMO HTRF inh	RBBP9 inhibitor	UBC13 polyUb	ALR H2O2 inh	PREPL inhibitor
COC(=O)C1CCN(C(=O)COC(=O)C2CCN(S(=O)(=O)c3ccc(C)c(C)c3)CC2)CC1	i	nt	nt	i	i	i
O=[N+]([O-])/C(C(Cl)=C(Cl)Cl)=C(\Sc1ccccc1)N1CCCCC1	i	i	i	i	98	i
CCN(CCNC(=O)CN(C)S(=O)(=O)c1cccc2nsnc12)c1ccccc1	i	i	i	i	98	i
NC(=O)c1ccsc1NC(=O)COC(=O)COc1ccccc1F	i	i	i	i	77.6	i
CCC(=O)Nc1ccc(C(=O)CSc2nnc(-c3ccc(O)cc3)n2CC2CCCO2)cc1OC (centres undefined)	i	i	i	i	82	i
Cc1cc(N2CCOCC2)nc2ccc(NC(=S)NC(C)C)cc12	i	i	nt	i	93	i
Cc1c(Cl)cnc(NC(=O)CSc2nncs2)c1Cl	i	i	i	i	i	i
O=C(Nc1ccc2snnc2c1)N1CCOCC1	i	i	i	i	77	i
CCN(CC)C(=O)CN(C)S(=O)(=O)c1cccc2nsnc12	i	i	i	i	i	i
O=Cc1cc(N=Nc2ccccc2Cl)ccc1O	i	i	i	i	i	i
CC(=O)Nc1cccc(NC(=O)CSc2ccc(C(F)(F)F)cc2[N+](=O)[O-])c1	i	i	i	i	i	i
Cc1ccc(C)c(NC(=S)N2CCC(NC(=O)c3ccc(F)cc3)CC2)c1	i	i	nt	i	nt	i
CN1CCN(CCC(=O)N/N=C/c2ccccc2F)CC1	i	i	i	i	i	i
O=C(c1ccccc1O)N1CCOCC1	i	i	i	i	i	i
COc1cccc(N2CCN(c3ccc4nnc(CCC(=O)Nc5cccc(C(C)=O)c5)n4n3)CC2)c1	i	i	nt	?	i	i
O=C1C2CCCN2C(=O)N1CCN1CCN(c2cccc(C(F)(F)F)c2)CC1 (centres undefined)	i	nt	nt	nt	nt	nt
CCOC(=O)Cc1cnc(NC(=O)CSc2nc(C)c(CC)c(=O)[nH]2)s1	i	i	i	i	99	i
CCc1cc(C(=O)c2ccccc2OC)c(N)s1	i	i	i	i	93	i
O=C1CCC(C(=O)N(Cc2cccs2)C2(C(=O)NC3CCCCC3)CCCCC2)N1 (centres undefined)	i	i	i	i	i	i
CCN(CC(=O)Nc1ccc(OC)cc1)CC(=O)Nc1sc2c(c1C(=O)OC)CCCC2	i	nt	nt	i	nt	i
CCC(Sc1nc2ccccc2s1)C(=O)Nc1nnc(C)s1 (centres undefined)	i	i	i	i	98	i
CCN(CCCNC(=O)CCCN1C(=O)COc2ccc(C)cc21)c1cccc(C)c1	i	i	i	i	98	i
CC1(C(=O)O)COC(c2ccc([N+](=O)[O-])cc2)OC1 (centres undefined)	i	i	i	i	i	i
CC1CCC2(CC1)NC(=O)N(CC(=O)Nc1ccc3[nH]c(=O)[nH]c3c1)C2=O (centres undefined)	i	nt	nt	i	i	i
Fc1ccc(CNc2ccccn2)cc1	i	i	nt	i	i	nt
Clc1ccc(-n2nnc(-c3nccs3)n2)cc1Cl	i	i	i	i	92.5	i
COc1ccc(-n2c(N)cc(=O)nc2SCC(=O)N2CCN(c3ccccc3)CC2)cc1	i	i	nt	i	99	i
Cc1cc(C)c2c(-n3cccc3)c(C(=O)NNS(=O)(=O)c3ccc(Br)cc3)sc2n1	i	i	i	i	88	i
CCCCN(C)CCCNC(=O)CS(=O)Cc1nc(-c2ccc(OC)c(OC)c2)oc1C (centres undefined)	i	i	i	i	100	i
O=C(CNC(=O)c1ccco1)OCC(=O)c1ccc(Cl)cc1	i	i	i	i	nt	i
